Legend:
Format in all cases: functional, cell-based
OVCAR-3 = experiment: Cytotoxicity against human OVCAR-3 cells after 72 hrs by Cell Titer-Blue cell viability assay; conditions: OVCAR-3, 72 h
In short: (§1)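 Cells kept at 37 °C, 5% CO2 in RPMI 1640 with 10% FBS, penicillin 100 units/mL and streptomycin 100 μg/mL. Log-phase cells harvested by trypsin, washed twice, seeded at 5,000 per well and left overnight. DMSO-dissolved samples diluted and added, then 72 h at 37 °C. Viability read by CellTiter-Blue absorbance. IC50 is the concentration giving 50% growth relative to DMSO control.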

MDA-MB-231 = experiment: Cytotoxicity against human MDA-MB-231 cells after 72 hrs by Cell Titer-Blue cell viability assay; conditions: MDA-MB-231, 72 h; in short: as §1
MDA-MB-435 = experiment: Cytotoxicity against human MDA-MB-435 cells after 72 hrs by Cell Titer-Blue cell viability assay; conditions: MDA-MB-435, 72 h; in short: as §1

Row | SMILES | IC50 (OVCAR-3) [µM] | IC50 (MDA-MB-231) [µM] | IC50 (MDA-MB-435) [µM]
1 | CC(=O)O[C@H]1C(=O)[C@@]2(C)[C@H]([C@H](OC(=O)c3ccccc3)[C@]3(O)C[C@H](OC(=O)[C@H](O)[C@@H](NC(=O)c4ccccc4)c4ccccc4)C(C)=C1C3(C)C)[C@]1(OC(C)=O)CO[C@@H]1C[C@@H]2O [PACLITAXEL] | 0.0051 | 0.0002 | 
2 | CCc1c(OC)cc2c(c1O)C(=O)C[C@@H](OC)[C@H]2O | > 25 | > 25 | > 25
3 | COC1=CC(=O)c2c(cc(OC)c(C(C)O)c2O)C1=O (racemic) | 7.9 | 12 | 3
4 | COC1=CC(=O)c2c(cc(OC)c(C)c2O)C1=O | 9.6 | 15 | 3.2
5 | COC1=CC(=O)c2c(cc(OC)c(C(C)OC(C)=O)c2O)C1=O (racemic) | 0.9 | 6.2 | 0.7
6 | COC1=CC(=O)c2c(cc(OC)c(C(C)C3=C(O)C(=O)c4cc(OC)cc(O)c4C3=O)c2O)C1=O (racemic) | 17 | 20 | 3.6
7 | COC1=CC(=O)c2c(cc(OC)c(C(C)OC)c2O)C1=O (racemic) | 13 | 12 | 3.4
8 | COC1=CC(=O)c2c(cc(OC)c(C(C)C3=C(O)C(=O)c4cc(O)c(C(C)=O)c(O)c4C3=O)c2O)C1=O (racemic) [KIRSCHSTEININ] | 6.6 | 4.4 | 2.2
9 | CCc1c(OC)cc2c(c1O)C(=O)C(C(C)c1c(OC)cc3c(c1O)C(=O)C=C(OC)C3=O)=C(O)C2=O (racemic) | 18 | 17 | 15
10 | CCc1c(OC)cc2c(c1O)C(=O)C=C(OC)C2=O | 7.3 | 7.8 | 2.1

Reference: ChEMBL document CHEMBL4823242, “Cytotoxic Naphthoquinone Analogues, Including Heterodimers, and Their Structure Elucidation Using LR-HSQMBC NMR Experiments” (J Nat Prod, 2021)
